Assay results reported in ChEMBL document CHEMBL3244382, “Structural requirements for antileukemic activity among the naturally occurring and semisynthetic maytansinoids” (J Med Chem, 1978).
In brackets after ≈: the same amount, converted by molar mass. Activity calls are given as the source filed them.

How the values were obtained:
Mus musculus [1] = experiment: Toxicity in PS mouse allografted with mouse P388 cells assessed as change in body weight at 50 ug/kg relative to control; format: organism-based; details: in vivo, 0.05 mg/kg
Procedure, shortened: (§1)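 P388 (PS) leukemia in mice, 6 mice per dose group. Weight change is the difference in grams between treated and control animals. Survivors are recorded on toxicity day, normally 4 days after the first injection.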

Mus musculus [2] = experiment: Toxicity in PS mouse allografted with mouse P388 cells assessed as change in body weight at 200 ug/kg relative to control; format: organism-based; details: in vivo, 0.2 mg/kg; procedure, shortened: as §1
P388 [3] = experiment: Antitumor activity against mouse P388 cells allografted in PS mouse assessed as median survival time at 100 ug/kg relative to control; format: functional
Procedure, shortened: (§2)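 P388 leukemia (PS) in mice, six mice started per dose group. Read-out is T/C: median survival time of the treated group divided by that of the untreated control group, expressed as a percent. The NIH protocol counts a compound as active when T/C > 125%.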

Mus musculus [4] = experiment: Toxicity in PS mouse allografted with mouse P388 cells assessed as survival at 3.1 ug/kg after 4 days; format: organism-based; details: in vivo, 0.0031 mg/kg, 96 h
Procedure, shortened: (§3)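 PS (P388) leukemic mice, six started per dose group. Toxicity scored as survivors on the toxicity day over the number of mice started. The toxicity day is normally 4 days after the first injection.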

KB = experiment: Cytotoxicity against human KB cells; format: functional; details: read-out: ED50 (the source's name)
Mus musculus [5] = experiment: Toxicity in PS mouse allografted with mouse P388 cells assessed as survival at 12.5 ug/kg after 4 days; format: organism-based; details: in vivo, 0.0125 mg/kg, 96 h; procedure, shortened: as §3
Mus musculus [6] = experiment: Toxicity in PS mouse allografted with mouse P388 cells assessed as change in body weight at 1.6 ug/kg relative to control; format: organism-based; details: in vivo, 0.0016 mg/kg; procedure, shortened: as §1
P388 [7] = experiment: Antitumor activity against mouse P388 cells allografted in PS mouse assessed as median survival time at 50 ug/kg relative to control; format: functional; procedure, shortened: as §2
Mus musculus [8] = experiment: Toxicity in PS mouse allografted with mouse P388 cells assessed as change in body weight at 0.8 ug/kg relative to control; format: organism-based; details: in vivo, 0.0008 mg/kg
Procedure, shortened: (§4)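 PS (P388 leukemia) mice, six per dose group. Toxicity read as the difference in grams between the weights of treated and control animals.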

P388 [9] = experiment: Antitumor activity against mouse P388 cells allografted in PS mouse assessed as median survival time at 1.6 ug/kg relative to control; format: functional; procedure, shortened: as §2
Mus musculus [10] = experiment: Toxicity in PS mouse allografted with mouse P388 cells assessed as change in body weight at 3.1 ug/kg relative to control; format: organism-based; details: in vivo, 0.0031 mg/kg; procedure, shortened: as §1
P388 [11] = experiment: Antitumor activity against mouse P388 cells allografted in PS mouse assessed as median survival time at 0.8 ug/kg relative to control; format: functional; procedure, shortened: as §2
P388 [12] = experiment: Antitumor activity against mouse P388 cells allografted in PS mouse assessed as median survival time at 3.1 ug/kg relative to control; format: functional; procedure, shortened: as §2
Mus musculus [13] = experiment: Toxicity in PS mouse allografted with mouse P388 cells assessed as survival at 0.8 ug/kg after 4 days; format: organism-based; details: in vivo, 0.0008 mg/kg, 96 h; procedure, shortened: as §3
Mus musculus [14] = experiment: Toxicity in PS mouse allografted with mouse P388 cells assessed as change in body weight at 25 ug/kg relative to control; format: organism-based; details: in vivo, 0.025 mg/kg; procedure, shortened: as §1
P388 [15] = experiment: Antitumor activity against mouse P388 cells allografted in PS mouse assessed as median survival time at 12.5 ug/kg relative to control; format: functional; procedure, shortened: as §2
Mus musculus [16] = experiment: Toxicity in PS mouse allografted with mouse P388 cells assessed as survival at 100 ug/kg after 4 days; format: organism-based; details: in vivo, 0.1 mg/kg, 96 h; procedure, shortened: as §3
Mus musculus [17] = experiment: Toxicity in PS mouse allografted with mouse P388 cells assessed as survival at 6.2 ug/kg after 4 days; format: organism-based; details: in vivo, 0.0062 mg/kg, 96 h; procedure, shortened: as §3
Mus musculus [18] = experiment: Toxicity in PS mouse allografted with mouse P388 cells assessed as survival at 200 ug/kg after 4 days; format: organism-based; details: in vivo, 0.2 mg/kg, 96 h; procedure, shortened: as §3
Mus musculus [19] = experiment: Toxicity in PS mouse allografted with mouse P388 cells assessed as change in body weight at 12.5 ug/kg relative to control; format: organism-based; details: in vivo, 0.0125 mg/kg; procedure, shortened: as §1
P388 [20] = experiment: Antitumor activity against mouse P388 cells allografted in PS mouse assessed as median survival time at 25 ug/kg relative to control; format: functional; procedure, shortened: as §2
Mus musculus [21] = experiment: Toxicity in PS mouse allografted with mouse P388 cells assessed as change in body weight at 6.2 ug/kg relative to control; format: organism-based; details: in vivo, 0.0062 mg/kg; procedure, shortened: as §1
P388 [22] = experiment: Antitumor activity against mouse P388 cells allografted in PS mouse assessed as median survival time at 6.2 ug/kg relative to control; format: functional; procedure, shortened: as §2
P388 [23] = experiment: Antitumor activity against mouse P388 cells allografted in PS mouse assessed as median survival time at 200 ug/kg relative to control; format: functional; procedure, shortened: as §2
Mus musculus [24] = experiment: Toxicity in PS mouse allografted with mouse P388 cells assessed as survival at 25 ug/kg after 4 days; format: organism-based; details: in vivo, 0.025 mg/kg, 96 h; procedure, shortened: as §3
Mus musculus [25] = experiment: Toxicity in PS mouse allografted with mouse P388 cells assessed as survival at 50 ug/kg after 4 days; format: organism-based; details: in vivo, 0.05 mg/kg, 96 h; procedure, shortened: as §3
Mus musculus [26] = experiment: Toxicity in PS mouse allografted with mouse P388 cells assessed as change in body weight at 100 ug/kg relative to control; format: organism-based; details: in vivo, 0.1 mg/kg; procedure, shortened: as §1
Mus musculus [27] = experiment: Toxicity in PS mouse allografted with mouse P388 cells assessed as survival at 1.6 ug/kg after 4 days; format: organism-based; details: in vivo, 0.0016 mg/kg, 96 h; procedure, shortened: as §3
Tubulin (Homo sapiens) = Tubulin (Homo sapiens) (UniProt P68371+Q9H4B7+P0DPH7+P68366+Q13509+Q71U36+P04350+Q3ZCM7+P07437+P68363+Q9BQE3+Q6PEY2+Q13885+Q9BVA1+Q9BUF5); experiment: Inhibition of brain tubulin polymerization (unknown origin) at 37 degC by spectrophotometry
Mus musculus [28] = experiment: Toxicity in PS mouse allografted with mouse P388 cells assessed as survival at 0.4 ug/kg after 4 days; format: organism-based; details: in vivo, 0.0004 mg/kg, 96 h; procedure, shortened: as §3
Paracentrotus lividus = experiment: Antimitotic activity against sea urchin eggs assessed as drug level causing inhibition of mitosis; format: functional; details: Egg
Mus musculus [29] = experiment: Toxicity in PS mouse allografted with mouse P388 cells assessed as change in body weight at 0.4 ug/kg relative to control; format: organism-based; details: in vivo, 0.0004 mg/kg; procedure, shortened: as §4
P388 [30] = experiment: Antitumor activity against mouse P388 cells allografted in PS mouse assessed as median survival time at 0.4 ug/kg relative to control; format: functional; procedure, shortened: as §2
P388 [31] = experiment: Antitumor activity against mouse P388 cells allografted in PS mouse assessed as median survival time at 400 ug/kg relative to control; format: functional; procedure, shortened: as §2
Mus musculus [32] = experiment: Toxicity in PS mouse allografted with mouse P388 cells assessed as survival at 400 ug/kg after 4 days; format: organism-based; details: in vivo, 0.4 mg/kg, 96 h; procedure, shortened: as §3
Mus musculus [33] = experiment: Toxicity in PS mouse allografted with mouse P388 cells assessed as change in body weight at 400 ug/kg relative to control; format: organism-based; details: in vivo, 0.4 mg/kg; procedure, shortened: as §1

Row | Structure (SMILES) | Activity (Mus musculus [1]) [g] | Activity (Mus musculus [2]) [g] | T/C (P388 [3]) [%] | Activity (Mus musculus [4]) | EC50 (KB) [ng/mL] | Activity (Mus musculus [5]) | Activity (Mus musculus [6]) [g] | T/C (P388 [7]) [%] | Activity (Mus musculus [8]) [g] | T/C (P388 [9]) [%] | Activity (Mus musculus [10]) [g] | T/C (P388 [11]) [%] | T/C (P388 [12]) [%] | Activity (Mus musculus [16]) | Activity (Mus musculus [18]) | T/C (P388 [23]) [%] | Activity (Mus musculus [25]) | Activity (Mus musculus [26]) [g] | inhibition (Tubulin (Homo sapiens)) | Activity (Paracentrotus lividus) | also measured
1 | C/C=C/C(=O)O[C@H]1CC(=O)N(C)c2cc(cc(OC)c2Cl)C/C(C)=C/C=C/[C@@H](OC)[C@@]2(O)C[C@H](OC(=O)N2)[C@@H](C)[C@@H]2O[C@@]12C | -3.5 | -1.8 | 210 | Non-toxic | 0.23 (≈ 0.363 nM) | Non-toxic | -4.5 | 210 | -4.5 | 150 | -1.7 | 150 | 150 | Non-toxic | Non-toxic | 210 | Non-toxic | -3.6 |  |  | Activity (Mus musculus [13]): Non-toxic; Activity (Mus musculus [14]): -3.6 g; T/C (P388 [15]): 170%; Activity (Mus musculus [17]): Non-toxic; Activity (Mus musculus [19]): -2.5 g; T/C (P388 [20]): 173%; Activity (Mus musculus [21]): -3 g; T/C (P388 [22]): 160%; Activity (Mus musculus [24]): Non-toxic; Activity (Mus musculus [27]): Non-toxic
2 | COc1cc2cc(c1Cl)N(C)C(=O)C[C@H](OC(=O)[C@H](C)N(C)C(C)=O)[C@]1(C)O[C@H]1[C@H](C)[C@@H]1C[C@@](O)(NC(=O)O1)[C@H](OC)/C=C/C=C(\C)C2 [MAYTANSINE] | 0.3 |  | <80 | Non-toxic | 0.0061 (≈ 0.00881 nM) | Non-toxic | 1.6 | 125 | 1.4 | 155 | -0.1 | 145 | 165 | Non-toxic |  |  | Non-toxic | -0.4 | Active | 1 ×10⁻⁷ mol/L | Activity (Mus musculus [13]): Non-toxic; Activity (Mus musculus [14]): 0.6 g; T/C (P388 [15]): 190%; Activity (Mus musculus [17]): Non-toxic; Activity (Mus musculus [19]): 1.6 g; T/C (P388 [20]): 220%; Activity (Mus musculus [28]): Non-toxic; Activity (Mus musculus [21]): 1.3 g; T/C (P388 [22]): 195%; Activity (Mus musculus [24]): Non-toxic; Activity (Mus musculus [29]): 1.7 g; T/C (P388 [30]): 125%; Activity (Mus musculus [27]): Non-toxic
3 | CCCS[C@]12C[C@H](OC(=O)N1)[C@@H](C)[C@@H]1O[C@@]1(C)[C@@H](OC(=O)[C@H](C)N(C)C(C)=O)CC(=O)N(C)c1cc(cc(OC)c1Cl)C/C(C)=C/C=C/[C@H]2OC | -1.3 | 0.1 | 114 |  | 0.18 (≈ 0.24 nM) |  |  | 111 |  |  |  |  |  | Non-toxic | Non-toxic | 114 | Non-toxic | 2.8 | Active | 1 ×10⁻⁸ mol/L | T/C (P388 [31]): 114%; Activity (Mus musculus [32]): Non-toxic; Activity (Mus musculus [33]): -0.7 g
4 | CCO[C@]12C[C@H](OC(=O)N1)[C@@H](C)[C@@H]1O[C@@]1(C)[C@@H](OC(=O)[C@H](C)N(C)C(=O)C(C)C)CC(=O)N(C)c1cc(cc(OC)c1Cl)C/C(C)=C/C=C/[C@H]2OC | 1.3 | 0.3 | 109 |  | 1.2 (≈ 1.6 nM) |  |  | 100 |  |  |  |  |  | Non-toxic | Non-toxic | 134 | Non-toxic | 3.4 | Active | 1 ×10⁻⁷ mol/L | T/C (P388 [31]): 149%; Activity (Mus musculus [32]): Non-toxic; Activity (Mus musculus [33]): -0.9 g
